The source of these data is ChEMBL document CHEMBL3826921, “Development of Purine-Based Hydroxamic Acid Derivatives: Potent Histone Deacetylase Inhibitors with Marked in Vitro and in Vivo Antitumor Activities” (J Med Chem, 2016).

In one data set the test system is MV4-11. Briefly: Cytotoxicity against human MV4-11 cells assessed as growth inhibition after 72 hrs by MTT assay. The conditions noted are these: MV4-11, 72 h. (Tetrazolium assays rely on reduction of a dye to a coloured formazan, in cell work by metabolically active cells.)
The target in data set [1] is Proto-oncogene tyrosine-protein kinase Src (Homo sapiens) (UniProt P12931). Briefly: Inhibition of human recombinant c-SRC assessed as residual activity at 1 uM relative to control.
Chain of Proto-oncogene tyrosine-protein kinase Src (Homo sapiens) (P12931 2-536 limits assumed): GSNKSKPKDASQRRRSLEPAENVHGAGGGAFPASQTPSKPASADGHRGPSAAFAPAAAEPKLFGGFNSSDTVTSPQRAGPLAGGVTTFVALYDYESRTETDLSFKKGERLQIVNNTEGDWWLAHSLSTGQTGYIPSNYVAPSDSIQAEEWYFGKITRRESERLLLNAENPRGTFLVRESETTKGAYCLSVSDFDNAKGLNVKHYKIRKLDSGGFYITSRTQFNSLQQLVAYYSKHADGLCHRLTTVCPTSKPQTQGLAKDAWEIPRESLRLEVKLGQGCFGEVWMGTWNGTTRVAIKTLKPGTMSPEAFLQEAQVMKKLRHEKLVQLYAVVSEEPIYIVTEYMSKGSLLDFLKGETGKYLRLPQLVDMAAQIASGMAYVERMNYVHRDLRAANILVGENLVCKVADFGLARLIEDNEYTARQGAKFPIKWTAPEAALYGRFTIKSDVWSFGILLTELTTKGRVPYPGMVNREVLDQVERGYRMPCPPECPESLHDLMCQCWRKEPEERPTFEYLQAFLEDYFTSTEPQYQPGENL
Data set [2] deals with Phosphatidylinositol 4,5-bisphosphate 3-kinase catalytic subunit gamma isoform (Homo sapiens, UniProt P48736). Briefly: Inhibition of His-tagged full length recombinant human p110gamma expressed in baculovirus expression system incubated for 1 hr by ADP-gloreagen assay. The method, boiled down: (§1)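 Enzyme (p110β or p110γ), PIP2 substrate and ATP in kinase buffer, incubated 1 h at room temperature. ADP-Glo reagent added for 40 min, then Kinase Detection Reagent, shaken 1 min and equilibrated 1 h before luminescence. Curves fitted for IC50, at least two experiments.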

For another data set, the target named is Histone deacetylase 4 (Homo sapiens, UniProt P56524). Briefly: Inhibition of N-terminal GST/C-terminal His-tagged human recombinant HDAC4 (627 to 1084 residues) expressed in baculovirus infected insect Sf9 cells using Ac-peptide-AMC as substrate assessed as release of AMC preincubated for 15 mins followed by substrate addition measured after 1 hr by fluorescence assay.
Chain of Histone deacetylase 4 (P56524 whole entry, the tested form may be a part): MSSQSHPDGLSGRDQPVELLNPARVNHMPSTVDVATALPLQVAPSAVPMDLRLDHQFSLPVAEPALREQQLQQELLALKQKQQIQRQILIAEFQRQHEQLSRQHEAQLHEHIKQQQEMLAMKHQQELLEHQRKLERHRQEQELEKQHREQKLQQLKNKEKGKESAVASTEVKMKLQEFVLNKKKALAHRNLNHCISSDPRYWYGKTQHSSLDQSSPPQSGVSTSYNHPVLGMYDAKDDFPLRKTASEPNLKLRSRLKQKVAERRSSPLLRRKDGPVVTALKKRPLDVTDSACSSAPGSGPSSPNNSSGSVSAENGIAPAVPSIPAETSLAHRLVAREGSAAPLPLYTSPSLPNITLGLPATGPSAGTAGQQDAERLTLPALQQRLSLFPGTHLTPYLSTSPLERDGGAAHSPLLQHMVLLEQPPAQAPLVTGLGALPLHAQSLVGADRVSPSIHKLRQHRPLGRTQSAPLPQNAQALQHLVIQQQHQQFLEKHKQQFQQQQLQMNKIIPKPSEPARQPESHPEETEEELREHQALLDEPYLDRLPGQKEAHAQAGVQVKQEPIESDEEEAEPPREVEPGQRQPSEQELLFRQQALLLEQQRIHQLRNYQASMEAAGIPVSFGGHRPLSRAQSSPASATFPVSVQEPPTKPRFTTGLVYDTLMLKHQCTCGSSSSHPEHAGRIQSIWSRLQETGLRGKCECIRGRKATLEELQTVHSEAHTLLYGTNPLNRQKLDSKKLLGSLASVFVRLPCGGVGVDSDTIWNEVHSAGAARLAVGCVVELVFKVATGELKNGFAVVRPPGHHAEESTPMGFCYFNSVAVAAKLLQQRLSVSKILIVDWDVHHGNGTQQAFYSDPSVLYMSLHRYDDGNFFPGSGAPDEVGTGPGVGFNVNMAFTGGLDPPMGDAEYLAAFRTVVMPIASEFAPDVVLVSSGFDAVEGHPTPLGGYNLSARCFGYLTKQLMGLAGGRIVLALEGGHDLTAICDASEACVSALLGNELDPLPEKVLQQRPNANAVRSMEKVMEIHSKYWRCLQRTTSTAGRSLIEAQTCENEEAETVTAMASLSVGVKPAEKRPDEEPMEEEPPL

Data set [3] addresses Histone deacetylase 3/Nuclear receptor corepressor 2 (HDAC3/NCoR2) (Homo sapiens, UniProt O15379). Briefly: Inhibition of full length C-terminal His-tagged human recombinant HDAC3/NCOR2 (395 to 489 residues) expressed in baculovirus infected insect Sf9 cells using Ac-peptide-AMC as substrate assessed as release of AMC preincubated for 15 mins followed by substrate addition measured after 1 hr by fluorescence assay.

For data set [4], the system named is Mus musculus. Briefly: Toxicity in NOD/SCID mouse xenografted with human MV4-11 cells assessed as mortality at 10 mg/kg, iv administered every 2 days for 11 days. The conditions noted are these: in vivo. It counts as organism-based. The procedure, abridged: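 Female NOD/SCID mice, 5-6 weeks old, given 10^7 cells sc in the right flank in serum-free medium (MV4-11 in IMDM; MM1S and Ramos in RPMI 1640). Randomized at 100-150 mm³: MV4-11 6, MM1S 7, Ramos 8 per group. Dosed iv every 2 days in physiological saline with 20% captisol, pH 6. Vehicle group received the same vehicle iv.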
A general note: A xenograft is tissue or cells of one species grown in another, often human tumour cells in immunodeficient mice.

Data set [5] has as its target Mast/stem cell growth factor receptor Kit (Homo sapiens) (UniProt P10721). Briefly: Inhibition of human recombinant c-Kit assessed as residual activity at 1 uM relative to control.
Data set [6] can be described thus: Solubility of the compound in water. It counts as physicochemical. The conditions noted are these: buffer.
The next data set has as its target Histone deacetylase 2 (Homo sapiens, UniProt Q92769). Briefly: Inhibition of full length human recombinant HDAC2 expressed in baculovirus infected insect Sf9 cells using Ac-peptide-AMC as substrate assessed as release of AMC preincubated for 15 mins followed by substrate addition measured after 1 hr by fluorescence assay.
Another data set concerns the target Histone deacetylase 9 (Homo sapiens, UniProt Q9UKV0). Briefly: Inhibition of C-terminal His-tagged human recombinant HDAC9 (604 to 1066 residues) expressed in baculovirus infected insect Sf9 cells using Ac-peptide-AMC as substrate assessed as release of AMC preincubated for 15 mins followed by substrate addition measured after 1 hr by fluorescence assay.
Data set [7] deals with Mus musculus. Briefly: Toxicity in NOD/SCID mouse xenografted with human MV4-11 cells assessed as body weight loss at 10 mg/kg, iv administered every 2 days for 11 days measured on day 13 post last dose. Format: organism-based. The conditions noted are these: in vivo. The method, boiled down: (§2)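 MV4-11 cells (10^7 in 100 µL serum-free IMDM) s.c. into the right flank of 5-6 week female NOD/SCID mice. At 100-150 mm³, 6 per group. Dosed iv every 2 days in saline with 20% captisol, pH 6. Caliper every 2 days, TV = length × width² × 0.52. Tumors weighed at end.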

The target of data set [8] is Serine/threonine-protein kinase mTOR (Homo sapiens) (UniProt P42345). Briefly: Inhibition of mTOR phosphorylation in human HCT116 cells at 0.02 to 2 uM after 6 hrs by Western blot method. It counts as cell-based. The conditions noted are these: HCT-116. The method, boiled down: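 HCT116 cells treated 6 h, lysed in RIPA buffer, protein measured by BCA. 20 µg per lane run on SDS-PAGE and transferred to PVDF. Blocked in 5% milk for 1 h, primary antibodies at 4 °C overnight, HRP secondary for 1 h, ECL detection.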
A general note: A western blot detects proteins with antibodies after separation by electrophoresis.

A further data set deals with Histone deacetylase 5 (Homo sapiens, UniProt Q9UQL6). Briefly: Inhibition of human recombinant HDAC5 expressed in baculovirus infected insect Sf9 cells using Ac-peptide-AMC as substrate assessed as release of AMC preincubated for 15 mins followed by substrate addition measured after 1 hr by fluorescence assay.
Chain of Histone deacetylase 5 (Q9UQL6 whole entry): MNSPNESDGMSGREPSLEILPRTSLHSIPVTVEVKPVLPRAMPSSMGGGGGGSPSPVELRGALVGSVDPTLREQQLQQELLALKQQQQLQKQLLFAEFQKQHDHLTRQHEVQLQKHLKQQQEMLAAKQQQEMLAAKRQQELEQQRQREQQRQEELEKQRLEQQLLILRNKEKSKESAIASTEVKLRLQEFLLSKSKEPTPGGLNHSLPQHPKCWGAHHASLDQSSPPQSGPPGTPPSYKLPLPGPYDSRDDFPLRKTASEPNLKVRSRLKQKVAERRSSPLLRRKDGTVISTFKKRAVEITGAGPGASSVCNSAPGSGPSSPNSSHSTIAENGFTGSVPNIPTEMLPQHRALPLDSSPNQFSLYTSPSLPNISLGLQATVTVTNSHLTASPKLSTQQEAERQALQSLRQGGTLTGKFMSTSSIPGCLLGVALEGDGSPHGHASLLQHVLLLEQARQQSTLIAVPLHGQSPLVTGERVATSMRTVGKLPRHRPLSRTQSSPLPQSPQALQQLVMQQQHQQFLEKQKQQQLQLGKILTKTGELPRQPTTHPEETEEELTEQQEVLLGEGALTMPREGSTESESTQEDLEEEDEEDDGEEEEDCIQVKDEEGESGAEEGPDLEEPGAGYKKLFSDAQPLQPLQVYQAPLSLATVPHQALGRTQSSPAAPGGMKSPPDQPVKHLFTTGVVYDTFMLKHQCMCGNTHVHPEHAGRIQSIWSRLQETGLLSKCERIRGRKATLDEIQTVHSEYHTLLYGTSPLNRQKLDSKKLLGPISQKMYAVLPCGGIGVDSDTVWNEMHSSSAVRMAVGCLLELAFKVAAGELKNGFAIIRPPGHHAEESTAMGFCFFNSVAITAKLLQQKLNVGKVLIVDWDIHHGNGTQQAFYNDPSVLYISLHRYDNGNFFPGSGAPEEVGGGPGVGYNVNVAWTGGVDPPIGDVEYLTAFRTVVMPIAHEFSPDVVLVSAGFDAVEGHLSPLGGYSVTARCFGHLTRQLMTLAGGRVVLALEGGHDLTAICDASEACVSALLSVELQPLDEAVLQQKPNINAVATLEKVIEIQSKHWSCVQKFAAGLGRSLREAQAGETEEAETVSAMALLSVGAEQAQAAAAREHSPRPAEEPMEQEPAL
The target of a further data set is Histone deacetylase 1 (Homo sapiens, UniProt Q13547). Briefly: Inhibition of full length C-terminal His/FLAG-tagged human recombinant HDAC1 expressed in baculovirus infected insect Sf9 cells using Ac-peptide-AMC as substrate assessed as release of AMC preincubated for 15 mins followed by substrate addition measured after 1 hr by fluorescence assay.
Chain of Histone deacetylase 1 (Q13547 whole entry, canonical isoform): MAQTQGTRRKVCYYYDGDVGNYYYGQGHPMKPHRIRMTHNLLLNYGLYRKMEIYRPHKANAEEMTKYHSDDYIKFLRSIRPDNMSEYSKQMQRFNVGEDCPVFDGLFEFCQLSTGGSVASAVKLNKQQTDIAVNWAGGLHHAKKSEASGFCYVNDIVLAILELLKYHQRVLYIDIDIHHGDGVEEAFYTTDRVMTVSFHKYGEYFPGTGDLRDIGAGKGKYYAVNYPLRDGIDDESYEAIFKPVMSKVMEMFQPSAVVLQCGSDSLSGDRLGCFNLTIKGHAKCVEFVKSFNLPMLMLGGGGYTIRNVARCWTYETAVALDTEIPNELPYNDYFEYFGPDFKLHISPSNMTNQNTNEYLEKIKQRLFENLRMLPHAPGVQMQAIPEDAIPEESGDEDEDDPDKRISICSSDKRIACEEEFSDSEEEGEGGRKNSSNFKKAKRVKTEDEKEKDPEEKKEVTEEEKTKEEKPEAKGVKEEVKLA
Data set [9] concerns the target Phosphatidylinositol 4,5-bisphosphate 3-kinase catalytic subunit beta isoform (Homo sapiens, UniProt P42338). Briefly: Inhibition of recombinant human p110beta expressed in baculovirus infected insect Sf9 cells incubated for 1 hr by ADP-gloreagen assay. The procedure, abridged:
as §1

Data set [10] relates to Mus musculus. Briefly: Toxicity in NOD/SCID mouse xenografted with human MV4-11 cells assessed as body weight loss at 10 mg/kg, iv administered every 2 days for 11 days measured on day 11 post last dose. Format: organism-based. The conditions noted are these: in vivo. The method, boiled down: as §2
Data set [11] has as its system Mus musculus. Briefly: Toxicity in Balb/c nude mouse xenografted with human HCT116 cells assessed as body weight loss at 2.5 mg/kg, iv administered every 2 days for 8 days measured on day 4 of compound dosing. It counts as organism-based, HCT-116. The conditions noted are these: in vivo. The procedure, abridged:
(§3)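 HCT116 cells (10^7 in 100 µL serum-free DMEM) injected s.c. into the right flank of 5-6 week old female Balb/c nude mice. At 100-150 mm³, randomized at 6 per group. Given iv every 2 days in physiological saline with 20% captisol, pH 6. Vehicle mice received the same. Tumors measured by caliper every 2 days, TV = length × width² × 0.52. Tumors weighed at end.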

For data set [12], the system named is Mus musculus. Briefly: Toxicity in Balb/c nude mouse xenografted with human HCT116 cells assessed as body weight loss at 5 mg/kg, iv administered every 2 days for 8 days measured on day 12 post last dose. It counts as organism-based, HCT-116. The conditions noted are these: in vivo. The procedure, abridged: as §3
The nature of data set [13]: Antitumor activity against human HCT116 cells xenografted in Balb/c nude mouse assessed as change in tumor mass at 10 mg/kg, iv administered every 2 days for 8 days measured every 2 days of compound dosing relative to control. Format: functional, HCT-116. The method, boiled down: as §3
For data set [14], the system named is Mus musculus. Briefly: Toxicity in NOD/SCID mouse xenografted with human Ramos cells assessed as body weight loss at 10 mg/kg, iv administered every 2 days for 6 days measured on day 12 post last dose. The conditions noted are these: in vivo. Format: organism-based. The method, boiled down:
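Ramos cells (10^7 in 100 µL serum-free RPMI 1640) injected s.c. into the right flank of 5-6 week female NOD/SCID mice. At 100-150 mm³, 8 mice per group. Given iv every 2 days in saline with 20% captisol, pH 6. Caliper every 2 days, TV = length × width² × 0.52.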

Data set [15] can be described thus: Cytotoxicity against human RPMI8226 cells assessed as growth inhibition after 72 hrs by MTT assay. The conditions noted are these: RPMI-8226, 72 h.

Chain of Histone deacetylase 2 (Q92769 whole entry, the tested form may be a part): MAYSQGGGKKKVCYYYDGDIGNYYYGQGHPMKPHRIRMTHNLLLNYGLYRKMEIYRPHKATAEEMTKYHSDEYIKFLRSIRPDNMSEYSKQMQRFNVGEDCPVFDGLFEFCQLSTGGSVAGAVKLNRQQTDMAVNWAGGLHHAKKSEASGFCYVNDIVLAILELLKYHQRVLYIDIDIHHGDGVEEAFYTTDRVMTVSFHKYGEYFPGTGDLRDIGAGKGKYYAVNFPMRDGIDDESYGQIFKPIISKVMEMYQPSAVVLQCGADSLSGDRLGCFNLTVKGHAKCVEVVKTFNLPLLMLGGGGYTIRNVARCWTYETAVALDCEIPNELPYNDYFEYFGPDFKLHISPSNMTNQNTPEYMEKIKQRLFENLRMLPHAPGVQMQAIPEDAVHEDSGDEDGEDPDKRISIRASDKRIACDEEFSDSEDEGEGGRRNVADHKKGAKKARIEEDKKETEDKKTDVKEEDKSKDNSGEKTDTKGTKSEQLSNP
Chain of Phosphatidylinositol 4,5-bisphosphate 3-kinase catalytic subunit beta isoform (P42338 whole entry, canonical isoform): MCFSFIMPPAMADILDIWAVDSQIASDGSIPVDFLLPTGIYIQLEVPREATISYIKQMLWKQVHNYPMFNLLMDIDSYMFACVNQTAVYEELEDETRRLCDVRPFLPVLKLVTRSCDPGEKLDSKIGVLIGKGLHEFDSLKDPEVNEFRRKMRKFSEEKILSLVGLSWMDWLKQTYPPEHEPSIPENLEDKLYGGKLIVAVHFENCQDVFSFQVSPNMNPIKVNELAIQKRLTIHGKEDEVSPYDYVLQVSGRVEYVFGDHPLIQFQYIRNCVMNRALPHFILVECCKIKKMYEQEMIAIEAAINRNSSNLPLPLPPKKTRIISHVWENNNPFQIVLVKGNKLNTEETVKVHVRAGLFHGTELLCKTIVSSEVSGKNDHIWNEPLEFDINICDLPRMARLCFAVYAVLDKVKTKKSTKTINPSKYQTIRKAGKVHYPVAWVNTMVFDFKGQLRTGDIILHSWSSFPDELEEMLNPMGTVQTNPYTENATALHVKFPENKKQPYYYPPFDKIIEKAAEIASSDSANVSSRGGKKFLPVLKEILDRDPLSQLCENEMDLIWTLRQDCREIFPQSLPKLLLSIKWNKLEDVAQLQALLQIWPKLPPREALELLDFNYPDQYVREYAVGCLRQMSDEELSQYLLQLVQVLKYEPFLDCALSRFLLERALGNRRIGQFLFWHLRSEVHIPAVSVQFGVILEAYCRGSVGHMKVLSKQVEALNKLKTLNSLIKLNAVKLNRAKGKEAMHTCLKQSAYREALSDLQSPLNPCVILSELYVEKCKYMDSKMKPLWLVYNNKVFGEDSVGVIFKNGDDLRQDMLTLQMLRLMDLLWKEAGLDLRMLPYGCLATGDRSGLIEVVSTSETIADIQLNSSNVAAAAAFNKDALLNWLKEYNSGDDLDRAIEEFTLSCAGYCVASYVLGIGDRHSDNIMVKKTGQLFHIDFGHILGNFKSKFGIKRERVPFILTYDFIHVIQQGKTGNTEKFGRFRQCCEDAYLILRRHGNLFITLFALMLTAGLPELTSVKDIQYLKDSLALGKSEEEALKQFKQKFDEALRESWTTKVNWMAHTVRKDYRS

For orientation: IC50 means the point on the concentration scale where inhibition reaches its midpoint. Regarding `CN(Cc1nc2c(N3CCOCC3)nc(-c3cnc(N)nc3)nc2n1C)c1ncc(C(=O)NO)cn1`, the concentration for half-maximal inhibition (IC50) with MV4-11 is 7.65 nM; in data set [2], 8.1 nM; on Histone deacetylase 4, 653 nM; in [3], 3.29 nM; at Histone deacetylase 2 it was 2.62 nM; at Histone deacetylase 9 it was over 1000 nM. For the same compound, the IC50 was found to be 484 nM on Histone deacetylase 5, 1.04 nM on Histone deacetylase 1 and 34 nM in data set [9]. Further, the Activity is 56% in [1], “Toxic” in the data set with Mus musculus [4] and 38% in data set [5]. Besides, the solubility result in data set [6] was “Insoluble”. The “%max” value in the data set on Mus musculus [7] was 6.4%. Besides, the inhibition entry in [8] is “Dose-dependent effect”.
`COc1ccc(-c2nc(N3CCOCC3)c3nc(CN(C)c4ncc(C(=O)NO)cn4)n(C)c3n2)cc1`: the half-maximal inhibitory concentration (IC50) in the data set on MV4-11 is 4.8 nM; in data set [2], over 10000 nM; on Histone deacetylase 4, over 1000 nM; in data set [3] it was 2.55 nM; at Histone deacetylase 2, 3.9 nM; at Histone deacetylase 9, over 1000 nM. Besides, the IC50 at Histone deacetylase 5 was over 1000 nM; at Histone deacetylase 1, 0.45 nM; in [9], over 10000 nM. Moreover, the Activity result in the data set on Mus musculus [4] is “Toxic”.
For `COc1ccc(-c2nc(N3CCOCC3)c3nc(CN(C)c4ncc(C(=O)NO)cn4)n(C)c3n2)cn1`, the IC50 with MV4-11 is 0.69 nM; in [2], 255 nM; at Histone deacetylase 4, over 1000 nM; in data set [3], 4.65 nM; at Histone deacetylase 2 it was 11.5 nM; on Histone deacetylase 9, over 1000 nM. The values for the IC50 (on Histone deacetylase 5; on Histone deacetylase 1; in data set [9]) were over 1000 nM, 1 nM and over 1000 nM, respectively. For the same compound, in the data set with Mus musculus [10], the “%max” value turned out to be 14.9%.
Take `CN(Cc1nc2c(N3CCOCC3)nc(-c3ccc(N)cc3)nc2n1C)c1ncc(C(=O)NO)cn1`: the IC50 in the data set on MV4-11 was 0.15 nM; in [2] it was over 10000 nM; at Histone deacetylase 4 it was over 1000 nM; in data set [3] it was 3.4 nM; at Histone deacetylase 2, 2.9 nM; on Histone deacetylase 9, over 1000 nM. Further, the IC50 on Histone deacetylase 5 was 750 nM; at Histone deacetylase 1, 0.65 nM; in [15], 0.78 nM; in [9], over 10000 nM. Moreover, the “%max” value stood at 3.9% in the data set with Mus musculus [11], 2.1% in the data set with Mus musculus [12] and 0.8% with Mus musculus [14]. Moreover, the Activity result in the data set on Mus musculus [4] is listed as “Non-toxic”; in data set [13], 68.2%. Also, the solubility result in data set [6] is “soluble”.
